Measurements: ChEMBL document CHEMBL4325889, “Natural products hybrids: 3,5,4'-Trimethoxystilbene-5,6,7-trimethoxyflavone chimeric analogs as potential cytotoxic agents against diverse human cancer cells” (Eur J Med Chem, 2019)

Columns and labels:
Type in all cases: functional
NCI/ADR-RES = assay: Growth inhibition of human NCI/ADR-RES cells at 10 uM after 48 hrs by SRB assay relative to control; conditions: read-out: GI
How it was run: (§1)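 Screened at the National Cancer Institute by the standard NCI protocol using the sulforhodamine B assay, which measures cellular protein. Single dose of 10 µM. Result is percent growth inhibition; values above 100% mean cell number fell below the initial population. Values are the average of duplicates.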

BT-549 = assay: Growth inhibition of human BT549 cells at 10 uM after 48 hrs by SRB assay relative to control; conditions: BT-549, 48 h, read-out: GI; how it was run: as §1
HCC 2998 = assay: Growth inhibition of human HCC2998 cells at 10 uM after 48 hrs by SRB assay relative to control; conditions: HCC 2998, 48 h, read-out: GI; how it was run: as §1
K562 = assay: Growth inhibition of human K562 cells at 10 uM after 48 hrs by SRB assay relative to control; conditions: K562, 48 h, read-out: GI; how it was run: as §1
NCI-H23 = assay: Growth inhibition of human NCI-H23 cells at 10 uM after 48 hrs by SRB assay relative to control; conditions: NCI-H23, 48 h, read-out: GI; how it was run: as §1
SF-295 = assay: Growth inhibition of human SF295 cells at 10 uM after 48 hrs by SRB assay relative to control; conditions: SF-295, 48 h, read-out: GI; how it was run: as §1
RPMI-8226 = assay: Growth inhibition of human RPMI8226 cells at 10 uM after 48 hrs by SRB assay relative to control; conditions: RPMI-8226, 48 h, read-out: GI; how it was run: as §1
LOX IMVI = assay: Growth inhibition of human LOXIMVI cells at 10 uM after 48 hrs by SRB assay relative to control; conditions: read-out: GI; how it was run: as §1
PC-3 = assay: Growth inhibition of human PC3 cells at 10 uM after 48 hrs by SRB assay relative to control; conditions: PC-3, 48 h, read-out: GI; how it was run: as §1
Malme-3M = assay: Growth inhibition of human MALME-3M cells at 10 uM after 48 hrs by SRB assay relative to control; conditions: read-out: GI; how it was run: as §1
OVCAR-4 = assay: Growth inhibition of human OVCAR4 cells at 10 uM after 48 hrs by SRB assay relative to control; conditions: OVCAR-4, 48 h, read-out: GI; how it was run: as §1
UO-31 = assay: Growth inhibition of human UO31 cells at 10 uM after 48 hrs by SRB assay relative to control; conditions: UO-31, 48 h, read-out: GI
How it was run: (§2)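 NCI screen against its human cancer cell line panel by the standard NCI protocol, SRB protein stain. Single dose of 10 μM. Percent growth inhibition versus control; values above 100% mean the cell population fell below the starting number. Each value is the mean of duplicates.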

DU-145 = assay: Growth inhibition of human DU145 cells at 10 uM after 48 hrs by SRB assay relative to control; conditions: DU-145, 48 h, read-out: GI; how it was run: as §1
786-0 = assay: Growth inhibition of human 786-0 cells at 10 uM after 48 hrs by SRB assay relative to control; conditions: 786-0, 48 h, read-out: GI; how it was run: as §1
Hs-578T = assay: Growth inhibition of human Hs 578T cells at 10 uM after 48 hrs by SRB assay relative to control; conditions: read-out: GI; how it was run: as §1
TK-10 = assay: Growth inhibition of human TK10 cells at 10 uM after 48 hrs by SRB assay relative to control; conditions: TK-10, 48 h, read-out: GI; how it was run: as §2
MOLT-4 = assay: Growth inhibition of human MOLT4 cells at 10 uM after 48 hrs by SRB assay relative to control; conditions: MOLT-4, 48 h, read-out: GI; how it was run: as §1
SK-MEL-28 = assay: Growth inhibition of human SK-MEL-28 cells at 10 uM after 48 hrs by SRB assay relative to control; conditions: SK-MEL-28, 48 h, read-out: GI; how it was run: as §1
RXF 393 = assay: Growth inhibition of human RXF393 cells at 10 uM after 48 hrs by SRB assay relative to control; conditions: RXF 393, 48 h, read-out: GI; how it was run: as §1
NCI-H322M = assay: Growth inhibition of human NCI-H322M cells at 10 uM after 48 hrs by SRB assay relative to control; conditions: read-out: GI; how it was run: as §1
CCRF-CEM = assay: Growth inhibition of human CCRF-CEM cells at 10 uM after 48 hrs by SRB assay relative to control; conditions: read-out: GI; how it was run: as §1
MCF7 = assay: Growth inhibition of human MCF7 cells at 10 uM after 48 hrs by SRB assay relative to control; conditions: MCF7, 48 h, read-out: GI; how it was run: as §1
HL-60(TB) = assay: Growth inhibition of human HL-60(TB) cells at 10 uM after 48 hrs by SRB assay relative to control; conditions: HL-60, 48 h, read-out: GI
How it was run: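 Run at NCI under its standard single-dose protocol against a leukemia cell panel. Cells were exposed to 10 µM; growth was read by sulforhodamine B staining of cellular protein and expressed as % growth inhibition versus untreated control. Values above 100% mean the cell population fell below the starting count (cytocidal). Each value is the average of duplicates.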

SNB-75 = assay: Growth inhibition of human SNB75 cells at 10 uM after 48 hrs by SRB assay relative to control; conditions: SNB-75, 48 h, read-out: GI; how it was run: as §2
A549 = assay: Growth inhibition of human A549 cells at 10 uM after 48 hrs by SRB assay relative to control; conditions: A549, 48 h, read-out: GI; how it was run: as §1
SN12C = assay: Growth inhibition of human SN12C cells at 10 uM after 48 hrs by SRB assay relative to control; conditions: read-out: GI; how it was run: as §1
HOP-62 = assay: Growth inhibition of human HOP62 cells at 10 uM after 48 hrs by SRB assay relative to control; conditions: HOP-62, 48 h, read-out: GI; how it was run: as §1
NCI-H522 = assay: Growth inhibition of human NCI-H522 cells at 10 uM after 48 hrs by SRB assay relative to control; conditions: NCI-H522, 48 h, read-out: GI; how it was run: as §1
MDA-MB-435 = assay: Growth inhibition of human MDA-MB-435 cells at 10 uM after 48 hrs by SRB assay relative to control; conditions: MDA-MB-435, 48 h, read-out: GI; how it was run: as §1
NCI-H226 = assay: Growth inhibition of human NCI-H226 cells at 10 uM after 48 hrs by SRB assay relative to control; conditions: NCI-H226, 48 h, read-out: GI; how it was run: as §1
UACC-257 = assay: Growth inhibition of human UACC257 cells at 10 uM after 48 hrs by SRB assay relative to control; conditions: UACC-257, 48 h, read-out: GI; how it was run: as §2
SF-539 = assay: Growth inhibition of human SF539 cells at 10 uM after 48 hrs by SRB assay relative to control; conditions: SF-539, 48 h, read-out: GI; how it was run: as §1
COLO 205 = assay: Growth inhibition of human COLO205 cells at 10 uM after 48 hrs by SRB assay relative to control; conditions: COLO 205, 48 h, read-out: GI; how it was run: as §1
NCI-H460 = assay: Growth inhibition of human NCI-H460 cells at 10 uM after 48 hrs by SRB assay relative to control; conditions: NCI-H460, 48 h, read-out: GI; how it was run: as §1

Row | Compound | inhibition of growth at 10 µM (NCI/ADR-RES) [%] | inhibition of growth at 10 µM (BT-549) [%] | inhibition of growth at 10 µM (HCC 2998) [%] | inhibition of growth at 10 µM (NCI-H23) [%] | inhibition of growth at 10 µM (SF-295) [%] | inhibition of growth at 10 µM (RPMI-8226) [%] | inhibition of growth at 10 µM (LOX IMVI) [%] | inhibition of growth at 10 µM (PC-3) [%] | inhibition of growth at 10 µM (Malme-3M) [%] | inhibition of growth at 10 µM (OVCAR-4) [%] | inhibition of growth at 10 µM (UO-31) [%] | inhibition of growth at 10 µM (DU-145) [%] | inhibition of growth at 10 µM (786-0) [%] | inhibition of growth at 10 µM (Hs-578T) [%] | inhibition of growth at 10 µM (TK-10) [%] | inhibition of growth at 10 µM (MOLT-4) [%] | inhibition of growth at 10 µM (SK-MEL-28) [%] | inhibition of growth at 10 µM (RXF 393) [%] | inhibition of growth at 10 µM (CCRF-CEM) [%] | inhibition of growth at 10 µM (MCF7) [%] | further results
1 | COc1cccc(C(=O)Nc2cccc(-c3cc(=O)c4c(OC)c(OC)c(OC)cc4o3)c2)c1 | 34.5 | 42.5 | 19.5 | 33.9 | 42.7 | 83.2 | 42.6 | 48.8 | 12.8 | 37.7 | 66.7 | 32.6 | 47.2 | 43.2 | 17.2 | 53.3 | 27 | 28.9 | 56.1 | 21.3 | inhibition of growth at 10 µM (K562): 62%; inhibition of growth at 10 µM (NCI-H322M): 27.1%; inhibition of growth at 10 µM (HL-60(TB)): 14.8%; inhibition of growth at 10 µM (SNB-75): 32.6%; inhibition of growth at 10 µM (A549): 44.1%; inhibition of growth at 10 µM (SN12C): 38.7%; inhibition of growth at 10 µM (HOP-62): 30.2%; inhibition of growth at 10 µM (NCI-H522): 58.4%; inhibition of growth at 10 µM (MDA-MB-435): 23.4%; inhibition of growth at 10 µM (NCI-H226): 28%; inhibition of growth at 10 µM (UACC-257): 3.66%; inhibition of growth at 10 µM (SF-539): 33.7%
2 | COc1ccccc1C(=O)Nc1cccc(-c2cc(=O)c3c(OC)c(OC)c(OC)cc3o2)c1 | 41.8 | 54.1 | 32.2 | 37.6 | 40.8 | 93.2 | 64.6 | 70 | 34.5 | 41 | 84.8 | 55.1 | 54.7 | 76.4 | 46.6 | 71.2 | 44 | 41 | 84 | 46.6 | inhibition of growth at 10 µM (K562): 63.6%; inhibition of growth at 10 µM (NCI-H322M): 56.4%; inhibition of growth at 10 µM (HL-60(TB)): 42.3%; inhibition of growth at 10 µM (SNB-75): 16.8%; inhibition of growth at 10 µM (A549): 51.8%; inhibition of growth at 10 µM (SN12C): 59%; inhibition of growth at 10 µM (HOP-62): 42.2%; inhibition of growth at 10 µM (NCI-H522): 55.7%; inhibition of growth at 10 µM (MDA-MB-435): 56.5%; inhibition of growth at 10 µM (NCI-H226): 41.6%; inhibition of growth at 10 µM (UACC-257): 38.5%; inhibition of growth at 10 µM (SF-539): 36.2%
3 | Cc1ccc(NC(=O)c2ccc(CN3CCN(C)CC3)cc2)cc1Nc1nccc(-c2cccnc2)n1 [IMATINIB] | -0.5 | -5 | -22 | 17.1 | 15.1 | 12.6 | 11.6 | 10.6 | -13.7 | -0.1 | 7.6 | 14.4 | 5 | 9.9 | -10 | 18 | -9.4 | 5.7 | 6.6 | 8.1 | inhibition of growth at 10 µM (COLO 205): -1.1%; inhibition of growth at 10 µM (NCI-H460): 3.2%; inhibition of growth at 10 µM (HL-60(TB)): -6.8%; inhibition of growth at 10 µM (SNB-75): 0.6%; inhibition of growth at 10 µM (A549): 3.8%; inhibition of growth at 10 µM (SN12C): 6%; inhibition of growth at 10 µM (MDA-MB-435): 7.4%; inhibition of growth at 10 µM (NCI-H226): 10.6%; inhibition of growth at 10 µM (UACC-257): 2.8%; inhibition of growth at 10 µM (SF-539): 24.5%
